Measurements gathered from unrelated publications.
Each line is one published result; the experiments were not run side by side.
FPR1: fMet-Leu-Phe receptor (FPR1, Homo sapiens, UniProt P21462)
SLC6A2: Sodium-dependent noradrenaline transporter (SLC6A2, Homo sapiens, UniProt P23975)
DNA dC->dU-editing enzyme APOBEC-3B: DNA dC->dU-editing enzyme APOBEC-3B (Homo sapiens, UniProt Q9UH17)

Compound | target | assay | system | conditions | inhibition
CCN(CC)c1ccc(C2=NNC(=O)CC2C)cc1[N+](=O)[O-] (stereo not shown) | 3',5'-cyclic-AMP phosphodiesterase 4B (PDE4B, Homo sapiens, UniProt Q07343) | enzyme activity, inhibitor |  | 0.1 µM | 21%
CCOC(=O)Oc1ccc2c(=O)c(-c3ccccc3OC)c(C(F)(F)F)oc2c1 | FPR1 | calcium signal, antagonist |  | 50 µM | 80%
Fc1ccc(C(c2ccc(F)cc2)c2nnnn2CCCCN2CCC(Cc3ccc(Cl)c(Cl)c3)CC2)cc1 | SLC6A2 | transporter uptake, inhibitor | HEK293 | 1 µM | 75.9%
Cc1ccc(Nc2nccc(N(C)c3ccc4c(C)n(C)nc4c3)n2)cc1S(N)(=O)=O | Serine/threonine-protein kinase Chk2 (CHEK2, Homo sapiens, UniProt O96017, I157T) | enzyme activity, inhibitor |  | 0.3 µM | -1%
OCC1OC(Oc2cc(O)cc(/C=C/c3ccc(O)cc3)c2)C(O)C(O)C1O (stereo not shown) | DNA dC->dU-editing enzyme APOBEC-3B | enzyme activity, inhibitor, fluorescence |  | 100 µM | 31.5%
CCN(Cc1ccccc1C(F)(F)F)C(=O)C1CCN(S(=O)(=O)c2ccc3[nH]ncc3c2)CC1 | Cysteinyl leukotriene receptor 1 (CYSLTR1, Homo sapiens, UniProt Q9Y271) | ligand displacement, radioligand |  | 10 µM | 38%
COc1ccccc1-c1c(C(F)(F)F)oc2cc(OC(=O)C(C)C)ccc2c1=O | FPR1 | calcium signal, antagonist |  | 50 µM | 100%
c1ccc(CCC2CCN(CCCn3nnnc3C(c3ccccc3)c3ccccc3)CC2)cc1 | SLC6A2 | transporter uptake, inhibitor | HEK293 | 1 µM | 74.4%
CC(=O)N[C@H]1CSSC[C@@H](C(=O)N[C@H](Cc2c[nH]c3ccccc23)C(N)=O)NC(=O)[C@H](Cc2ccccc2)NC(=O)[C@H](CCCNC(=N)N)NC1=O | Melanocortin receptor 4 (MC4R, Homo sapiens, UniProt P32245) | ligand displacement, radioligand |  | 10 µM, 40 min | 0%
Oc1cccc(Nc2nc(-c3ccc(F)cc3F)cs2)c1 | Muscarinic acetylcholine receptor M5 (CHRM5, Homo sapiens, UniProt P08912) | cell-free assay |  | 10 µM | -24.9%
COc1ccccc1-c1c(C(F)(F)F)oc2cc(OC(=O)c3ccco3)ccc2c1=O | FPR1 | calcium signal, antagonist |  | 50 µM | 100%
Clc1ccc(CC2CCN(CCCCn3nnnc3C(c3ccccc3)c3ccccc3)CC2)cc1Cl | SLC6A2 | transporter uptake, inhibitor | HEK293 | 1 µM | 63.9%
COc1cc(/C=C/C(=O)CC(=O)/C=C/c2ccc(O)c(OC)c2)ccc1O | DNA dC->dU-editing enzyme APOBEC-3B | enzyme activity, inhibitor, fluorescence |  | 100 µM | 75.2%
O=C(Oc1ccc2c(=O)c(-c3ccccc3Cl)c(C(F)(F)F)oc2c1)c1cccs1 | FPR1 | calcium signal, antagonist |  | 50 µM | 100%
Clc1ccc(C(c2ccccc2)c2nnnn2CCCCN2CCN(CCCc3ccccc3)CC2)cc1 (stereo not shown) | SLC6A2 | transporter uptake, inhibitor | HEK293 | 1 µM | 63.6%
CCN1CCN(Cc2ccc(NC(=O)c3ccc(C)c(Oc4ccnc5[nH]ccc45)c3)cc2C(F)(F)F)CC1 | Serine/threonine-protein kinase WNK4 (WNK4, Homo sapiens, UniProt Q96J92) | target engagement in cells, inhibitor, chemoproteomics | Huh-7 | 1 µM | -11.5%
Clc1ccc(C(c2ccccc2)c2nnnn2CCCCN2CCN(CCc3ccccc3)CC2)cc1 (stereo not shown) | SLC6A2 | transporter uptake, inhibitor | HEK293 | 1 µM | 47.6%
CNC(=O)c1cc(Oc2ccc(NC(=O)Nc3ccc(Cl)c(C(F)(F)F)c3)cc2)ccn1 | Fibroblast growth factor receptor 1 (FGFR1, Homo sapiens, UniProt P11362, V561M) | cell-free assay |  | 10 µM | 84%
Fc1ccc(C(c2ccc(F)cc2)c2nnnn2CCCN2CCC(CCCc3ccccc3)CC2)cc1 | SLC6A2 | transporter uptake, inhibitor | HEK293 | 1 µM | 23.8%
Cc1nnc2sc(C(=O)NCc3ccc(S(=O)(=O)C(F)(F)F)cc3)c(N)c2c1C | Glutamate receptor ionotropic, NMDA 1 (Grin1, Rattus norvegicus, UniProt P35439) | ligand displacement, radioligand |  | 10 µM | 14%
Clc1ccc(C(c2ccc(Cl)cc2)c2nnnn2CCCCN2CCC(Cc3ccc(Cl)c(Cl)c3)CC2)cc1 | SLC6A2 | transporter uptake, inhibitor | HEK293 | 1 µM | 41.1%
Cc1c(COc2c(F)cc(F)cc2F)c2c(n1C)C(=O)C=C(NCCCN(C)C)C2=O | Ribosyldihydronicotinamide dehydrogenase [quinone] (NQO2, Homo sapiens, UniProt P16083) | enzyme activity, inhibitor |  | 1 µM | 98%
